This note sets out measurements from ChEMBL document CHEMBL4024790 (J Med Chem, 2018).

Calls of active or inactive are those of the source. No cut-off for these calls is given here.

A word on the Cmax: it is the maximum level reached in the sampled fluid or tissue. In general, bioavailability refers to dose-corrected exposure relative to a reference, in per cent. One may read the AUC(0-inf) as the area under the concentration-time curve extrapolated to infinity.

Series [1] has as its system Canis familiaris. Briefly: Cardiotoxicity in dog up to 15 mg/kg/day, po for 14 days by microscopic method. The class given is toxicity, organism-based, Canis lupus familiaris. As to conditions: in vivo, 336 h.
For series [2], the target named is T1, Cytochrome P450 3A (Homo sapiens, UniProt P08684+P20815+Q9HB55+P24462). Nature of the series: Inhibition of recombinant human CYP3A. It is filed as ADME. As to conditions: recombinant enzyme.
Series [3] relates to Rattus norvegicus. Briefly: Reversal of MK-801-induced disruption of low frequency cortical delta oscillation in Sprague-Dawley rat brain at 0.03 mg/kg, iv in early time point measured up to 55 mins by electrophysiology method. It is filed as functional, organism-based.
Series [4] in a line: Cmax in beagle dog at 0.3 mg/kg, iv by LC-MS/MS analysis. It is filed as ADME, organism-based, Canis lupus familiaris. Also on record: dose 0.3 mg/kg, route intravenous. Particulars: in vivo. In outline: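 Male Wistar-Han rats given single 1 mg/kg IV; beagle dogs 0.3 mg/kg IV; solution in 20% (w/v) sulfobutyl ether β-cyclodextrin with hydrochloric acid, 1 mL/kg (rat) or 0.4 mL/kg (dog). Blood via carotid artery cannula between 2 min and 24 h into EDTA tubes; plasma analysed by LC-MS/MS with positive electrospray.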

The species named for series [5] is Canis familiaris. Briefly: Cardiotoxicity in dog up to 1 month by microscopic method. The class given is toxicity, Canis lupus familiaris.
The species entered for another series is Mus musculus. Nature of the series: Increase in cGMP level in CD-1 mouse brain cortex by immunoassay. The class given is functional. In outline:
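CD-1 mice dosed SC (solution in 20% SBE-β-CD with 2 molar equivalents 1N HCl, 1 mL/kg); euthanized by focused microwave irradiation of brain; cortex, striatum, hippocampus homogenized in 0.5 N HCl, centrifuged; cyclic nucleotides in supernatant by enzyme immunoassay. Unbound brain exposure from satellite animals; dose-response and time-course data combined with linear model; one-way ANOVA with Fisher's PLSD.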

For series [6], the system named is Rattus norvegicus. Briefly: Toxicity in rat assessed as effect on vasculature at 5 to 250 mg/kg/day, po up to 15 days by microscopic method. The class given is organism-based. Particulars: in vivo, 360 h.
A short description of series [7]: Oral bioavailability in beagle dog at 5 mg/kg administered via gavage by LC-MS/MS analysis. It is filed as ADME, organism-based, Canis lupus familiaris. Particulars: in vivo.
The subject of series [8] is Liver. Nature of the series: Drug metabolism in human liver microsomes assessed as 1-(7-methyl-5-(1-methyl-5-(5-(trifluoromethyl)pyridin-2-yl)-1H-pyrazol-4-yl)imidazo[1,5-f][1,2,4]triazin-4-yl)azetidin-3-ol formation at 1 to 50 uM after 1 hr by LC-MS/MS analysis. The class given is ADME, microsome. In short, it runs like this:
(§1)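 Rat, dog or human liver microsomes or hepatocytes (P450 0.35–0.5 µM final) incubated with compound at 1, 10 or 50 µM in 100 mM phosphate buffer with 1 mM NADP regenerating system, 37°C for 1 h; quenched with 4 volumes acetonitrile, centrifuged, supernatant evaporated, reconstituted in 5% aqueous acetonitrile and analysed by reversed-phase LC.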

The test system of series [9] is Rattus norvegicus. Nature of the series: Reversal of MK-801-induced disruption of low frequency cortical delta oscillation in Sprague-Dawley rat brain at 0.03 mg/kg, iv measured up to 55 mins by electrophysiology method. It is filed as functional, organism-based.
Series [10] is described as follows: Volume of distribution at steady state in Wistar Han rat at 1 mg/kg, iv by LC-MS/MS analysis. It is filed as ADME, organism-based. As to conditions: in vivo, read-out: Vdss. In outline:
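Male Wistar-Han rats got a single IV dose as a solution in 20% (w/v) sulfobutyl ether β-cyclodextrin with hydrochloric acid, at 1 mL/kg. Blood was drawn into K2EDTA via carotid artery cannula at set times from 2 min to 24 h. Plasma was protein-precipitated with acetonitrile plus internal standard and quantified by LC-MS/MS with positive electrospray, standard curve 0.61 to 625 ng/mL.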

Series [11] is described as follows: AUC (0 to infinity) in Wistar Han rat at 5 mg/kg, po administered via gavage by LC-MS/MS analysis. The class given is ADME, organism-based. Also on record: dose 5 mg/kg, route oral, time infinity. Particulars: in vivo.
Series [12] in a line: Drug metabolism in human hepatocytes assessed as 3-(7-methyl-5-(1-methyl-5-(5-(trifluoromethyl)pyridin-2-yl)-1H-pyrazol-4-yl)imidazo[1,5-f][1,2,4]triazin-4-ylamino)propanoic acid formation at 1 to 50 uM after 1 hr by LC-MS/MS analysis. The class given is ADME, cell-based, Hepatocyte. In outline: as §1
Series [13] relates to Liver. Briefly: Drug metabolism in rat liver microsomes assessed as 3-(7-methyl-5-(1-methyl-5-(5-(trifluoromethyl)pyridin-2-yl)-1H-pyrazol-4-yl)imidazo[1,5-f][1,2,4]triazin-4-ylamino)propanoic acid formation at 1 to 50 uM after 1 hr by LC-MS/MS analysis. It is filed as ADME, microsome. In outline:
as §1
In general terms: Microsomes from liver hold many membrane-bound enzymes, among them those of drug oxidation.

Series [14] concerns Canis familiaris. Nature of the series: Toxicity in dog up to 30 mg/kg, po administered as single dose by microscopic method. It is filed as organism-based, Canis lupus familiaris. Particulars: in vivo.
In series [15] the test system is Rattus norvegicus. Nature of the series: Cardiotoxicity in rat at 5 to 250 mg/kg/day, po up to 15 days by microscopic method. The class given is toxicity, organism-based. As to conditions: in vivo, 360 h. In outline:
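Exploratory rat toxicity study, oral dosing at 5, 50 and 250 mg/kg/day for up to 15 days, with microscopic examination of heart and vasculature and measurement of plasma and brain exposure.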

For a further series, the target named is T2, Cytochrome P450 1A2 (Homo sapiens, UniProt P05177).
T2 sequence (P05177 whole entry): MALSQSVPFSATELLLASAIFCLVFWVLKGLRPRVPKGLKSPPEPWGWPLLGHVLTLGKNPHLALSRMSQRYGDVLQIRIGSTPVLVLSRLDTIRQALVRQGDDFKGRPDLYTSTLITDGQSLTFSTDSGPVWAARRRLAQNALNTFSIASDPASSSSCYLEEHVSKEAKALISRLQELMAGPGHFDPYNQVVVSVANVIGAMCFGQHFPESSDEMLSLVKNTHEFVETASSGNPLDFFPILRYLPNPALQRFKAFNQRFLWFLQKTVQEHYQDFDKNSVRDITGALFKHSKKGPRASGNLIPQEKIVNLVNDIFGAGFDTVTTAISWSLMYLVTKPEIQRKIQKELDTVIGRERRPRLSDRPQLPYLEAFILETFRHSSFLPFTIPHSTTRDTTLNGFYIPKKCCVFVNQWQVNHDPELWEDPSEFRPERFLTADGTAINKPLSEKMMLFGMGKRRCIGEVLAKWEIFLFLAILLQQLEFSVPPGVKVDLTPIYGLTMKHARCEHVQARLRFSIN
Nature of the series: Time-dependant inhibition of recombinant human CYP1A2. It is filed as ADME. Particulars: recombinant enzyme.

A further series addresses Cytochrome P450 2D6 (Homo sapiens, UniProt P10635). Briefly: Inhibition of recombinant human CYP2D6. As to conditions: recombinant enzyme. The class given is ADME.
The target in series [16] is T1, Cytochrome P450 3A. Nature of the series: Time-dependant inhibition of recombinant human CYP3A. It is filed as ADME. Particulars: recombinant enzyme.
A short description of series [17]: Drug metabolism in dog hepatocytes assessed as 3-(7-methyl-5-(1-methyl-5-(5-(trifluoromethyl)pyridin-2-yl)-1H-pyrazol-4-yl)imidazo[1,5-f][1,2,4]triazin-4-ylamino)propanoic acid formation at 1 to 50 uM after 1 hr by LC-MS/MS analysis. It is filed as ADME, cell-based, Canis lupus familiaris, Hepatocyte. In short, it runs like this: as §1
For the next series, the target named is Cytochrome P450 2C9 (Homo sapiens, UniProt P11712). Nature of the series: Inhibition of recombinant human CYP2C9. The class given is ADME. As to conditions: recombinant enzyme.
Chain of Cytochrome P450 2C9 (P11712 whole entry): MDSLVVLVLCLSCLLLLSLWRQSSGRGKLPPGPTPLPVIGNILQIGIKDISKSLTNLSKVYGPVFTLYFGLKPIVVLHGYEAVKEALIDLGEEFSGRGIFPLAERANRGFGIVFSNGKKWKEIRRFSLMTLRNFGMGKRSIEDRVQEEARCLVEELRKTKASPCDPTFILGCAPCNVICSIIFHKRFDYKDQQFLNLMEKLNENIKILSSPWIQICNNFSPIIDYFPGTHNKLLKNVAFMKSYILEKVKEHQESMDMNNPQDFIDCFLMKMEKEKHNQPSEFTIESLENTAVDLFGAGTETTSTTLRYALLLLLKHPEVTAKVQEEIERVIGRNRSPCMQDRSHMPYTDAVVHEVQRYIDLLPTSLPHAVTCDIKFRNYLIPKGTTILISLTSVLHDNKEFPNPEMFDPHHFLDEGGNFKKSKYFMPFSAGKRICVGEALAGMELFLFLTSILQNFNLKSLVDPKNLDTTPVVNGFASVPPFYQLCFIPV
Series [18] in a line: AUC (0 to infinity) in beagle dog at 5 mg/kg, po administered via gavage by LC-MS/MS analysis. The class given is ADME, organism-based, Canis lupus familiaris. Also on record: dose 5 mg/kg, route oral, time infinity. Particulars: in vivo.
Series [19] is described as follows: Terminal half life in Wistar Han rat at 5 mg/kg, po administered via gavage by LC-MS/MS analysis. It is filed as ADME, organism-based. Particulars: in vivo, read-out: beta t1/2 (converted).

Chain of Cytochrome P450 2D6 (P10635 whole entry): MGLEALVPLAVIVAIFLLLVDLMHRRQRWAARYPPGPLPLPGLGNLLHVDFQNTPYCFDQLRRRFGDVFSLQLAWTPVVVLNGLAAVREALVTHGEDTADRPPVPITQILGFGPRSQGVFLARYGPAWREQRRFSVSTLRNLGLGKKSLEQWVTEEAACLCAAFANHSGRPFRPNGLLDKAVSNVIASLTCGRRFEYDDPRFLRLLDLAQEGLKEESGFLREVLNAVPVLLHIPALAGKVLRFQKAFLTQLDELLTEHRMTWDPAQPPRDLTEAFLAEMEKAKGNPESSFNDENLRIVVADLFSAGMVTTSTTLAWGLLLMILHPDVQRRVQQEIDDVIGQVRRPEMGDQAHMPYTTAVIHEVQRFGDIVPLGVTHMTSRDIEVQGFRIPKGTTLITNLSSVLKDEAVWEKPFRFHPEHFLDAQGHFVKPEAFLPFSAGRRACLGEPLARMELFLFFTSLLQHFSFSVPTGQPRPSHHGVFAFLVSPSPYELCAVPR

Turning to `Cc1nc(-c2cnn(C)c2-c2ccc(C(F)(F)F)cn2)c2c(N3CCC3)ncnn12` [PF-05180999], the Activity result in the series with Canis familiaris [1] is “Non-Toxic”; in the series filed under Canis familiaris [5], “Non-Toxic”; in the series filed under Mus musculus, “Dose-dependent effect”; in the series with Rattus norvegicus [6], “Non-Toxic”; in the series on Canis familiaris [14] it was “Non-Toxic”; with Rattus norvegicus [15], “Non-Toxic”. The “inhibition (INH)” value on Cytochrome P450 3A [2], on Cytochrome P450 2D6 and at Cytochrome P450 2C9 was “Not Active” throughout. Further, the outcome in the series with Rattus norvegicus [3] was Active. The molecule further came in with a Cmax in [4] of 293 ng/mL. The molecule further returned a bioavailability in series [7] of 57%. In addition, the Drug metabolism result (in the series on Liver [8]; in series [12]; in the series with Liver [13]; in [17]) was “Metabolite_Detected” in each case. Also, the result in the series on Rattus norvegicus [9] was inactive. Further, the Vd in [10] was determined as 3.94 L/kg. Further, the AUC(0-inf) in series [11] turned out to be 312 ng·h/mL; in [18], 4120 ng·h/mL. In addition, the TDI result on Cytochrome P450 1A2 and on Cytochrome P450 3A [16] was “Not Active” each time. Also, the half-life in series [19] is 1.4 h.
